Measurements as given in paper PMC8314033 (BioImpacts : BI, 2020).

What was measured:
[1] = Hydroxyl radical scavenging activity; conditions: 5 minutes, 560 nm; standard ascorbic acid
[2] = system: MCF7 (breast cancer cell lines); experiment: In vitro cell antiproliferative test; format: cell-based, human; conditions: MCF7, 200 µg/mL, 48 hours
In short: (§1)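 Cells grown in DMEM with 10% heat-inactivated FBS and penicillin-streptomycin, detached with trypsin-EDTA, and counted by trypan blue. Plated at 10 × 10³ cells/well and allowed to attach for 24 h at 37°C, 5% CO2. Exposed 48 h to isolated compounds at 1.8–200 µg/mL final, in triplicate. MTT added at 1 mg/mL final for 4 h, formazan dissolved in DMSO, and A570 read. Survival calculated as a percentage of untreated wells.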

[3] = system: 3T3 (non-cancer immortal cell lines); experiment: In vitro cell antiproliferative test; format: cell-based; conditions: 3T3, 200 µg/mL, 48 hours
In short: as §1

Hydroxyl radical scavenging EC50 [1] | Structure (SMILES) | % of cell survival [2] | % of cell survival [3]
6.58 µg/mL | O=C1O[C@H]([C@@H](O)CO)C(O)=C1O [ascorbic acid] |  | 
 | Oc1cc(O)cc(-c2cc3ccc(O)cc3o2)c1 [Moracin M] | 16.09% | 21.6%
 | C[C@H]1[C@H](C)CC[C@]2(C(=O)O)CC[C@]3(C)C(=CC[C@@H]4[C@@]5(C)CC[C@H](O)C(C)(C)[C@@H]5CC[C@]43C)[C@H]12 [Ursolic acid, ursolic acid] | 8.46% | 17.58%
 | CC(C)=CCc1c(O)cc(O)cc1-c1cc2ccc(O)c(CC=C(C)C)c2o1 [Cathafuran B, cathafuran B] | 8.89% | 20.58%
